tolC growth inh = growth inhibitors of E. coli tolC mutant, primary screen, strain BW25113 ΔtolC::kan, 384-well. OD615. growth inhibition, % at 10 µM (by protocol). AID 573, 2007. 65,000 tested, 2.2% active;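 active = growth inhibition at or above a cutoff equal to the mean over every tested compound plus 3 SD, cut at about 60% in these data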;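 also: growth measured after 20 h incubation at 37 °C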
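System: E. coli ΔtolC::kan strain BW25113; Buffer or medium: LB broth supplemented with 50 µg/mL kanamycin; Compound: 10 µM final, single dose; Incubation: bacterial growth with compound for 20 h at 37 °C; Signal: A615 absorbance measurement; Evaluation: growth inhibition in percent.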
Jurkat viability = cytotoxicity toward Jurkat T cells, primary screen, cytotoxicity control, cell-based, Jurkat E6.1, 60K MLSMR library; Jurkat E6.1 viability, ATP luminescence, 48 h; inhibition, % at 4 µM; 56,000 tested, 1.2% active;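 active = inhibition above the mean inhibition of all tested compounds plus 3 SD, cut at about 28% in these data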
H69AR growth 86K = proliferation blockers of H69AR lung cancer cells, primary screen, cell-based, human, 86K library; H69AR lung tumor viability, ATP luminescence, 72 h; active compounds read low; viability, % at 10 µM; 85,000 tested, 6% active; AID 598, 2007;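 active = viability at or below 40%; inactive = viability above 40%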;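 also: multidrug resistant small cell line overexpressing MRP-1 efflux transporter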
Ecoli WT expand = growth inhibitors of wild-type E. coli, primary screen, strain BW25113, expanded library, OD600; OD600 absorbance; growth inhibition, % at 100 µM; 98,000 tested, 0.15% active; AID 710, 2007;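 active = growth inhibition above about 50% at one test dose, limit read from the data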;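 also: growth measured after 20 h incubation at 37 °C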
Lung fibro prol = antiproliferative effect on LL 47 fibroblasts – human, LL 47 cells, CellTiter-Glo luminescence, primary screen. LL 47 human lung fibroblast viability, ATP luminescence; active compounds read low. viability, % at 10 µM. 85,000 tested, 1.1% active. AID 719, 2007;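 active = viability at or below 50% in the single dose screen; inactive = viability above 50%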;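 also: compound exposure lasted 72 h before the ATP readout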
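Test system: LL 47 human lung fibroblasts / Incubation: 72 h compound exposure at 37 °C after overnight plating / Technique: luminescent ATP detection, CellTiter-Glo / Compound dosing: 0.1% DMSO in all compound wells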
HUVEC inhibit = inhibitors of HUVEC proliferation, primary screen, cell-based, 384-well | CellTiter-Glo luminescence, 72 h; active compounds read low | viability, % at 10 µM (by protocol) | 86,000 tested, 1.1% active;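 active = viability at or below 30%; inactive = viability above 30%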
Numbers stand for hits; n = inactive; x = not tested or not shown. In the library only some 6.4% were active in any assay of this set; here they are far more common.

SMILES | tolC growth inh | Jurkat viability | H69AR growth 86K | Ecoli WT expand | Lung fibro prol | HUVEC inhibit
COc1ccc(-c2c3c(=O)n(C)c(=O)n(C)c3c3nnc4ccccc4n23)cc1 | n | n | n | x | n | n
Clc1ccc(CN2C3=NCCN3c3ccccc32)cc1Cl | n | n | n | n | n | n
Cc1cc(COc2ccccc2O)on1 | x | x | n | n | n | n
O=C(CSc1nc2c(c(=O)n1-c1ccc(Br)cc1)SCC2)Nc1nccs1 | n | n | 36 | n | n | n
CCOC(=O)c1ccccc1NC(=O)c1c(F)c(F)c(F)c(F)c1F | 65 | n | n | n | n | n
CCCOc1ccccc1NC(=O)c1c(-c2ccccc2)noc1C | 72.3 | n | n | n | n | n
O=c1c2ccccc2nc2c3ccccc3c(N3CCOCC3)nn12 | n | n | n | x | n | n
Cc1nc(NC(=O)CSc2nc3cccnc3n2C2CCCCC2)sc1C | n | n | 28.9 | n | 14.0 | n
COc1cc2cc(C(=O)Nc3ccccc3)c(N)nc2cc1OC | n | x | n | n | n | n
CN(c1ccccc1)C(c1ccc(F)cc1)c1nnnn1C1CCCC1 (centres undefined) | 73.4 | n | n | n | n | n
O=[N+]([O-])/C=C/c1c(OCc2ccccc2)ccc2ccccc12 | x | x | 2.8 | n | 7.6 | 26.8
Cc1ccc(OCC(O)Cn2c(=N)n(Cc3ccccc3)c3ccccc32)cc1 (centres undefined) | x | x | n | n | 1.9 | 6.5
O=S(=O)(/N=C(/Nc1ccccc1F)c1ccccc1)c1ccccc1 | x | x | x | n | x | x
COc1ccc(-c2noc(-c3ccc(Br)o3)n2)cc1OC | n | n | n | n | n | 29
Cc1ccc2c(c1)/C(=N/OC(=O)c1ccc(F)cc1)CCS2 | x | x | x | n | x | x
COC(=O)c1[nH]c2ccc(C)cc2c1NS(=O)(=O)c1ccc(F)cc1 | 83 | n | n | n | n | n
CCCNC(=O)CCn1c(-c2ccc(C)cc2)cc(C(=O)OCC)c1C | x | x | n | n | n | n
CCCCNC(=O)c1sc2nc(C)cc(COC)c2c1-n1cccc1 | n | n | 35 | n | n | n
O=C(Nc1ccc(N2CCN(C(=O)c3ccccc3)CC2)c(Cl)c1)c1ccc(Br)o1 | n | x | x | n | x | x
Cc1cc(N2CCCCCC2)nc(-c2ccccc2O)n1 | 81 | n | n | n | n | n
C=CCn1c(Cc2ccc(OC)cc2)nnc1SCc1nc2ccccc2c(=O)[nH]1 | n | n | n | n | n | n
Cc1ccc(S(=O)(=O)N2CCCC(C(=O)NCCC3=CCCCC3)C2)cc1 (centres undefined) | x | x | n | n | n | n
Cc1ccc(S(=O)(=O)N2CCOCC2)cc1C(=O)O | n | n | n | n | n | n
Cc1ccc(OCC(O)CN2CCN(c3ccccc3)CC2)cc1 (centres undefined) | n | x | n | n | n | n
Cc1ccc(NC(=O)Cn2cnc3c(=O)n(C)c(=O)n(C)c32)c(C)c1 | n | x | n | n | n | n
SMILES | tolC growth inh | Jurkat viability | H69AR growth 86K | Ecoli WT expand | Lung fibro prol | HUVEC inhibit
COc1cc(C2=NOC(C(=O)NCc3cccs3)C2)cc(OC)c1OC (centres undefined) | x | x | 24.0 | n | n | n
COc1ccccc1-c1c(C)nn2c(C)cc(C)nc12 | n | n | n | n | n | n
CCOC(=O)c1cccc(C(=O)OCC)n1 | n | n | n | n | n | n
CCOc1ccccc1-n1c(CN2CCN(C(=O)c3ccco3)CC2)nc2ccccc2c1=O | n | n | n | n | 15 | n
Cc1ccc2c(CC(=O)O)coc2c1C | n | x | n | n | n | n
CCCCn1c(CN(Cc2ccccc2)Cc2ccccc2)nc2c1c(=O)n(C)c(=O)n2C | n | n | n | x | n | n
O=C1Nc2ccccc2C12OCC(COc1ccc(Cl)cc1)O2 (centres undefined) | 93 | n | n | n | n | n
CCC(=O)N1c2ccccc2-c2nnc(SC)nc2OC1c1ccc(N(C)C)cc1 (centres undefined) | n | n | n | x | n | n
COc1cc(NC(=O)c2ccc(S(=O)(=O)N(C)C)cc2)cc(OC)c1OC | n | n | n | n | n | n
CC(O)/C=C/c1ccc2ccccc2n1 (centres undefined) | n | n | 23.4 | n | n | n
N#Cc1c(NC(=O)CSc2nnnn2C2CCCCC2)sc2c1CCCC2 | n | n | n | n | n | n
CCOC(=O)c1c(C)[nH]c(C(=O)COC(=O)c2ccccc2NC(=O)c2ccco2)c1C | n | n | 18 | n | n | n
Clc1ccccc1-c1nc2ccccc2c2nncn12 | x | x | n | n | n | n
CSC1=C(C#N)C(c2ccc(Cl)cc2)C2=C(CC(C)(C)CC2=O)N1 (centres undefined) | n | 36 | n | x | n | n
Cn1c(CSc2nc3ccccc3s2)nc2ccccc21 | 71.9 | n | n | n | n | n
COc1ccc(NC(=O)CN2CCN(C3c4ccccc4-c4ccccc43)CC2)c(OC)c1 | n | n | n | n | n | n
Cc1ccccc1CSc1nc2n(n1)C(c1cccs1)C1=C(CCCC1=O)N2 (centres undefined) | 100 | x | n | n | n | n
O=C(CSc1nc2c(c(=O)n1-c1ccc(Cl)cc1)SCC2)Nc1nccs1 | n | x | 20 | n | n | n
Cc1ccc(/C=C2\SC(=S)N(CC(=O)Nc3ncc(Cc4ccccc4Cl)s3)C2=O)cc1 | x | x | x | n | x | x
O=C(c1ccccc1)c1cccc(NC(=O)C2CC2)c1 | x | x | n | n | n | n
COc1ccc(C(=O)Nn2cnc3scc(-c4cccs4)c3c2=O)c(O)c1 | 75 | n | n | n | n | n
CCN(CC)c1ncnc2c1[nH]c1ccccc12 | x | x | n | n | n | n
O=C(Nc1ccc(CN2CCOCC2)cc1)c1ccc(-c2cc(Cl)ccc2Cl)o1 | x | x | 21 | n | n | n
CCn1c(SCc2nnc(-c3ccccc3)o2)nnc1-c1ccc(S(=O)(=O)N2CCCC2)cc1 | n | n | n | n | n | n
N#Cc1nc(COc2ccccc2)oc1N1CCN(Cc2ccccc2)CC1 | 67 | n | n | n | n | n
O=C(COc1ccc(/C=N/NC(=O)c2ccccc2)cc1)Nc1ccc([N+](=O)[O-])cc1 | x | x | x | n | x | x
N#CCCN1CCN(Cc2cc(-c3ccccc3)ccc2O)CC1 | n | n | n | n | n | n
CCSc1nnnn1-c1ccccc1 | x | x | n | n | n | n
O=C(CN1CCN(S(=O)(=O)c2cc(Cl)ccc2Cl)CC1)Nc1ccc2c(c1)OCCO2 | n | n | 35.1 | n | n | n
CCOc1cc(/C=N/NC(=O)Cn2nc([N+](=O)[O-])cc2C)cc(Br)c1OCc1ccccc1F | x | x | 8.3 | n | n | 29.7

Screening results from PubChem.
